Assays:
[1] = test system: Mycobacterium tuberculosis; assay: Antimycobacterial activity against Mycobacterium tuberculosis H37Rv 331/88 after 14 days; assay type: functional; conditions: H37Rv 331/88, 336 h
[2] = test system: Mycobacterium tuberculosis; assay: Antimycobacterial activity against Mycobacterium tuberculosis H37Rv 331/88 after 21 days; assay type: functional; conditions: H37Rv 331/88, 504 h
[3] = test system: Mycobacterium avium; assay: Antimycobacterial activity against Mycobacterium avium 330/80 after 14 days; assay type: functional; conditions: 330/80, 336 h
[4] = test system: Mycobacterium avium; assay: Antimycobacterial activity against Mycobacterium avium 330/80 after 21 days; assay type: functional; conditions: 330/80, 504 h
[5] = test system: Mycobacterium kansasii; assay: Antimycobacterial activity against Mycobacterium kansasii 235/80 after 7 days; assay type: functional; conditions: 235/80, 168 h
Summary of the method: (§1)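 Šula's semisynthetic medium micromethod at 37 °C, read after 7, 14 and 21 days. The 1.0 McFarland suspension was diluted 10^-4. MIC determined. 6509/96 is a clinical isolate.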

[6] = test system: Mycobacterium kansasii; assay: Antimycobacterial activity against Mycobacterium kansasii 235/80 after 14 days; assay type: functional; conditions: 235/80, 336 h; summary of the method: as §1
[7] = test system: Mycobacterium kansasii; assay: Antimycobacterial activity against Mycobacterium kansasii 235/80 after 21 days; assay type: functional; conditions: 235/80, 504 h; summary of the method: as §1
[8] = test system: Mycobacterium kansasii; assay: Antimycobacterial activity against Mycobacterium kansasii 6509/96 after 7 days; assay type: functional; conditions: 6509/96, 168 h; summary of the method: as §1
[9] = test system: Mycobacterium kansasii; assay: Antimycobacterial activity against Mycobacterium kansasii 6509/96 after 14 days; assay type: functional; conditions: 6509/96, 336 h; summary of the method: as §1
[10] = test system: Mycobacterium kansasii; assay: Antimycobacterial activity against Mycobacterium kansasii 6509/96 after 21 days; assay type: functional; conditions: 6509/96, 504 h; summary of the method: as §1
[11] = test system: Staphylococcus aureus; assay: Antibacterial activity against Staphylococcus aureus CCM 4516/08 after 24 hrs by microdilution broth method; assay type: functional; conditions: CCM 4516/08, 24 h
[12] = test system: Staphylococcus aureus; assay: Antibacterial activity against Staphylococcus aureus CCM 4516/08 after 48 hrs by microdilution broth method; assay type: functional; conditions: CCM 4516/08, 48 h
[13] = test system: Staphylococcus aureus; assay: Antibacterial activity against methicillin-resistant Staphylococcus aureus H 5996/08 after 24 hrs by microdilution broth method; assay type: functional; conditions: H 5996/08, 24 h
[14] = test system: Staphylococcus aureus; assay: Antibacterial activity against methicillin-resistant Staphylococcus aureus H 5996/08 after 48 hrs by microdilution broth method; assay type: functional; conditions: H 5996/08, 48 h
[15] = test system: Staphylococcus epidermidis; assay: Antibacterial activity against Staphylococcus epidermidis H 6966/08 after 24 hrs by microdilution broth method; assay type: functional; conditions: H 6966/08, 24 h
Summary of the method: (§2)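 Mueller-Hinton broth microdilution (modified M07-A07), pH 7.4 (±0.2). Compounds dissolved in DMSO, tested at final 500 to 0.49 µmol/L. Inoculum in sterile water matched to 0.5 McFarland. Incubated in the dark, humid atmosphere, 35 °C, read at 24 and 48 h visually and at 540 nm. MIC taken as ≥95% growth reduction (IC95) versus control.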

[16] = test system: Staphylococcus epidermidis; assay: Antibacterial activity against Staphylococcus epidermidis H 6966/08 after 48 hrs by microdilution broth method; assay type: functional; conditions: H 6966/08, 48 h; summary of the method: as §2
[17] = test system: Enterococcus sp.; assay: Antibacterial activity against Enterococcus sp. J 14365/08 after 24 hrs by microdilution broth method; assay type: functional; conditions: J 14365/08, 24 h; summary of the method: as §2
[18] = test system: Enterococcus sp.; assay: Antibacterial activity against Enterococcus sp. J 14365/08 after 48 hrs by microdilution broth method; assay type: functional; conditions: J 14365/08, 48 h; summary of the method: as §2
[19] = test system: Escherichia coli; assay: Antibacterial activity against Escherichia coli CCM4517 after 24 hrs by microdilution broth method; assay type: functional; conditions: CCM4517, 24 h; summary of the method: as §2
[20] = test system: Escherichia coli; assay: Antibacterial activity against Escherichia coli CCM4517 after 48 hrs by microdilution broth method; assay type: functional; conditions: CCM4517, 48 h; summary of the method: as §2
[21] = test system: Klebsiella pneumoniae; assay: Antibacterial activity against Klebsiella pneumoniae D 11750/08 after 24 hrs by microdilution broth method; assay type: functional; conditions: D 11750/08, 24 h; summary of the method: as §2
[22] = test system: Klebsiella pneumoniae; assay: Antibacterial activity against Klebsiella pneumoniae D 11750/08 after 48 hrs by microdilution broth method; assay type: functional; conditions: D 11750/08, 48 h; summary of the method: as §2
[23] = test system: Klebsiella pneumoniae; assay: Antibacterial activity against ESBL-positive Klebsiella pneumoniae J 14368/08 after 24 hrs by microdilution broth method; assay type: functional; conditions: J 14368/08, 24 h; summary of the method: as §2
[24] = test system: Klebsiella pneumoniae; assay: Antibacterial activity against ESBL-positive Klebsiella pneumoniae J 14368/08 after 48 hrs by microdilution broth method; assay type: functional; conditions: J 14368/08, 48 h; summary of the method: as §2
[25] = test system: Pseudomonas aeruginosa; assay: Antibacterial activity against Pseudomonas aeruginosa CCM 1961 after 24 hrs by microdilution broth method; assay type: functional; conditions: CCM 1961, 24 h; summary of the method: as §2
[26] = test system: Pseudomonas aeruginosa; assay: Antibacterial activity against Pseudomonas aeruginosa CCM 1961 after 48 hrs by microdilution broth method; assay type: functional; conditions: CCM 1961, 48 h; summary of the method: as §2
[27] = test system: Candida albicans; assay: Antifungal activity against Candida albicans ATCC 44859 after 24 hrs by microdilution broth method; assay type: functional; conditions: ATCC 44859, 24 h
Summary of the method: (§3)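 CLSI M27-A3 broth microdilution in RPMI 1640 with glutamine, buffered to pH 7.0 with MOPS; DMSO diluent. Yeast inoculum 5 × 10^3 ± 0.2 CFU/mL. Moulds grown on Sabouraud agar 3–10 days before spore harvest, final inoculum 0.5-5 × 10^4 CFU/mL, checked in a Bürker chamber. Incubated dark, humid, 35 °C, read at 24 and 48 h visually and at 540 nm. MIC taken as ≥80% (yeasts) or ≥50% (filamentous) growth reduction versus control.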

[28] = test system: Candida albicans; assay: Antifungal activity against Candida albicans ATCC 44859 after 48 hrs by microdilution broth method; assay type: functional; conditions: ATCC 44859, 48 h; summary of the method: as §3
[29] = test system: Candida tropicalis; assay: Antifungal activity against Candida tropicalis 156 after 24 hrs by microdilution broth method; assay type: functional; conditions: Candida tropicalis, 156, 24 h; summary of the method: as §3
[30] = test system: Candida tropicalis; assay: Antifungal activity against Candida tropicalis 156 after 48 hrs by microdilution broth method; assay type: functional; conditions: Candida tropicalis, 156, 48 h; summary of the method: as §3
[31] = test system: Pichia kudriavzevii; assay: Antifungal activity against Candida krusei E28 after 24 hrs by microdilution broth method; assay type: functional; conditions: E28, 24 h; summary of the method: as §3
[32] = test system: Pichia kudriavzevii; assay: Antifungal activity against Candida krusei E28 after 48 hrs by microdilution broth method; assay type: functional; conditions: E28, 48 h; summary of the method: as §3
[33] = test system: Nakaseomyces glabratus; assay: Antifungal activity against Candida glabrata 20/I after 24 hrs by microdilution broth method; assay type: functional; summary of the method: as §3
[34] = test system: Nakaseomyces glabratus; assay: Antifungal activity against Candida glabrata 20/I after 48 hrs by microdilution broth method; assay type: functional; summary of the method: as §3
[35] = test system: Trichosporon asahii; assay: Antifungal activity against Trichosporon asahii 1188 after 24 hrs by microdilution broth method; assay type: functional; conditions: Trichosporon asahii, 1188, 24 h; summary of the method: as §3
[36] = test system: Trichosporon asahii; assay: Antifungal activity against Trichosporon asahii 1188 after 48 hrs by microdilution broth method; assay type: functional; conditions: Trichosporon asahii, 1188, 48 h; summary of the method: as §3
[37] = test system: Aspergillus fumigatus; assay: Antifungal activity against Aspergillus fumigatus 231 after 24 hrs by microdilution broth method; assay type: functional; conditions: Aspergillus fumigatus, 231, 24 h; summary of the method: as §3
[38] = test system: Aspergillus fumigatus; assay: Antifungal activity against Aspergillus fumigatus 231 after 48 hrs by microdilution broth method; assay type: functional; conditions: Aspergillus fumigatus, 231, 48 h; summary of the method: as §3
[39] = test system: Lichtheimia corymbifera; assay: Antifungal activity against Absidia corymbifera 272 after 24 hrs by microdilution broth method; assay type: functional; conditions: Lichtheimia corymbifera, 272, 24 h; summary of the method: as §3
[40] = test system: Lichtheimia corymbifera; assay: Antifungal activity against Absidia corymbifera 272 after 48 hrs by microdilution broth method; assay type: functional; conditions: Lichtheimia corymbifera, 272, 48 h; summary of the method: as §3
[41] = test system: Trichophyton mentagrophytes; assay: Antifungal activity against Trichophyton mentagrophytes 445 after 24 hrs by microdilution broth method; assay type: functional; conditions: Trichophyton mentagrophytes, 445, 24 h
[42] = test system: Trichophyton mentagrophytes; assay: Antifungal activity against Trichophyton mentagrophytes 445 after 48 hrs by microdilution broth method; assay type: functional; conditions: Trichophyton mentagrophytes, 445, 48 h
[43] = test system: HepG2; assay: Cytotoxicity against human HepG2 cells after 24 hrs […]; assay type: cell-based; conditions: HepG2, 24 h
[44] = Selectivity index, ratio of CI50 for human HepG2 cells to MIC100 for Mycobacterium tuberculosis H37Rv 331/88

O=C(Nc1ccc(Cl)c(Cl)c1)c1ccc([N+](=O)[O-])cc1O
1.4 µM: IC50 [43]
500 µM: MIC [18]
32 µM: MIC [3]
0.175: Selectivity Index [44]
15.6 µM: MIC [32] | MIC [36]
> 250 µM: MIC [30]
4 µM: MIC [1] | MIC [5]
125 µM: MIC [17] | MIC [29] | MIC [41] | MIC [42]
8 µM: MIC [2] | MIC [6] | MIC [7] | MIC [8]
31.2 µM: MIC [33] | MIC [37] | MIC [38] | MIC [39] | MIC [40]
16 µM: MIC [9] | MIC [10]
7.81 µM: MIC [31] | MIC [35]
> 500 µM: MIC [19] | MIC [20] | MIC [21] | MIC [22] | MIC [23] | MIC [24] | MIC [25] | MIC [26]
1.95 µM: MIC [13] | MIC [14] | MIC [15] | MIC [16]
3.9 µM: MIC [11] | MIC [12]
62.5 µM: MIC [4] | MIC [27] | MIC [28] | MIC [34]

O=C(Nc1cc(C(F)(F)F)cc(C(F)(F)F)c1)c1cc([N+](=O)[O-])ccc1O
0.869: Selectivity Index [44]
3.9 µM: MIC [11] | MIC [12]
16 µM: MIC [1] | MIC [2] | MIC [5] | MIC [8]
32 µM: MIC [3] | MIC [4] | MIC [6] | MIC [7] | MIC [9] | MIC [10]
7.81 µM: MIC [13] | MIC [14]
> 500 µM: MIC [19] | MIC [20] | MIC [21] | MIC [22] | MIC [23] | MIC [24] | MIC [25] | MIC [26] | MIC [27] | MIC [28] | MIC [29] | MIC [30] | MIC [31] | MIC [32] | MIC [33] | MIC [34] | MIC [35] | MIC [36] | MIC [37] | MIC [38] | MIC [39] | MIC [40] | MIC [41] | MIC [42]
13.9 µM: IC50 [43]
15.6 µM: MIC [15] | MIC [16]
500 µM: MIC [17] | MIC [18]

Source: ChEMBL document CHEMBL3627671, “Novel derivatives of nitro-substituted salicylic acids: Synthesis, antimicrobial activity and cytotoxicity” (Bioorg Med Chem, 2015)
